Experimental data from ChEMBL document CHEMBL1143019, “Hybrid molecules of estrone: new compounds with potential antibacterial, antifungal, and antiproliferative activities” (2007).
≈ marks a conversion by molar mass, not a printed value.

Legend:
Mycobacterium avium [1] = test: Antimicrobial activity against Mycobacterium avium My 330/88 after 14 days; type: functional; details: 336 h
Candida albicans [2] = test: Antifungal activity against Candida albicans ATCC 44859 after 48 hrs; type: functional; details: ATCC 44859, 48 h
Method in brief: (§1)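 Modified NCCLS M27-A broth microdilution with clinical isolates subcultured on Sabouraud dextrose agar. Suspensions diluted 1:50 in RPMI 1640 to give a final inoculum of 0.5–2.5×10³ CFU/mL for yeasts or 0.5–5×10⁴ CFU/mL for molds. The RPMI had L-glutamine, no bicarbonate, and 0.165 M MOPS to pH 7.0. Twofold dilutions from 250 to 0.49. Plates held at 35 °C, humid, without agitation. MIC is the lowest concentration giving ≥80% inhibition versus drug-free control, read at 24 and 48 h.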

Mycobacterium kansasii [3] = test: Antimicrobial activity against Mycobacterium kansasii My 235/80 after 14 days; type: functional; details: 336 h
Method in brief: (§2)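 Run in Šula semisynthetic liquid medium containing bovine serum. Compounds added as DMSO solutions at final concentrations of […]. Each strain was also inoculated onto Löwenstein–Jensen medium to control inoculum sterility and growth.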

Candida tropicalis [4] = test: Antifungal activity against Candida tropicalis 156 after 48 hrs; type: functional; method in brief: as §1
Trichophyton benhamiae [5] = test: Antifungal activity against Trichophyton mentagrophytes 445 after 120 hrs; type: functional, Arthroderma benhamiae
Method in brief: (§3)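 Same modified M27-A microdilution with the mold inoculum of 0.5–5×10⁴ CFU/mL. Medium was RPMI 1640 with L-glutamine, no bicarbonate, and 0.165 M MOPS at pH 7.0. Twofold dilutions from 250 to 0.49. Incubated at 35 °C in a humid atmosphere.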

Mycobacterium kansasii [6] = test: Antimicrobial activity against Mycobacterium kansasii My 6509/96 after 14 days; type: functional; details: 336 h; method in brief: as §2
[7] = system: Mycobacterium tuberculosis; test: Antimicrobial activity against Mycobacterium tuberculosis My 331/88 after 21 days; type: functional; details: 504 h
Lichtheimia corymbifera [8] = test: Antifungal activity against Absidia corymbifera 272 after 24 hrs; type: functional; method in brief: as §1
Mycobacterium kansasii [9] = test: Antimicrobial activity against Mycobacterium kansasii My 235/80 after 21 days; type: functional; details: 504 h; method in brief: as §2
K562 = test: Antiproliferative activity against human K562 cells after 72 hrs; type: functional; details: K562, 72 h
Method in brief: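 About 10,000 suspension cells per well in RPMI 1640 with 10% heat-inactivated FBS and penicillin/streptomycin, without HEPES. Exposed to 10 concentrations for 72 h at 37 °C in humidified 5% CO₂. Wells diluted 1:50 in CASYTON and counted electronically, each result the mean of three successive counts. GI50 is where the concentration–response curve crosses 50% of control cell count.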

Mycobacterium kansasii [10] = test: Antimicrobial activity against Mycobacterium kansasii My 235/80 after 7 days; type: functional; details: 168 h; method in brief: as §2
Mycobacterium kansasii [11] = test: Antimicrobial activity against Mycobacterium kansasii My 6509/96 after 21 days; type: functional; details: 504 h; method in brief: as §2
Aspergillus fumigatus [12] = test: Antifungal activity against Aspergillus fumigatus 231 after 48 hrs; type: functional; method in brief: as §1
Nakaseomyces glabratus [13] = test: Antifungal activity against Candida glabrata 20/I after 48 hrs; type: functional; method in brief: as §1
Pichia kudriavzevii [14] = test: Antifungal activity against Candida krusei E28 after 24 hrs; type: functional; method in brief: as §1
Mycobacterium kansasii [15] = test: Antimicrobial activity against Mycobacterium kansasii My 6509/96 after 7 days; type: functional; details: 168 h; method in brief: as §2
Trichophyton benhamiae [16] = test: Antifungal activity against Trichophyton mentagrophytes 445 after 72 hrs; type: functional, Arthroderma benhamiae; method in brief: as §3
Aspergillus fumigatus [17] = test: Antifungal activity against Aspergillus fumigatus 231 after 24 hrs; type: functional; method in brief: as §1
Trichosporon beigelii [18] = test: Antifungal activity against Trichosporon beigelii 1188 after 48 hrs; type: functional; method in brief: as §1
Candida tropicalis [19] = test: Antifungal activity against Candida tropicalis 156 after 24 hrs; type: functional; method in brief: as §1
L929 = test: Antiproliferative activity against mouse L929 cells after 72 hrs; type: functional; details: L929, 72 h
Method in brief: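 About 10,000 adherent cells per well in RPMI 1640 with 10% heat-inactivated FBS and penicillin/streptomycin, without HEPES. Exposed to 10 concentrations for 72 h at 37 °C in humidified 5% CO₂. Monolayers fixed with glutaraldehyde, stained 15 min with 0.05% methylene blue, and eluted with 0.33 N HCl; OD read at 630 nm. GI50 derived from dose–response curves relative to control.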

Trichosporon beigelii [20] = test: Antifungal activity against Trichosporon beigelii 1188 after 24 hrs; type: functional; method in brief: as §1
Nakaseomyces glabratus [21] = test: Antifungal activity against Candida glabrata 20/I after 24 hrs; type: functional; method in brief: as §1
Lichtheimia corymbifera [22] = test: Antifungal activity against Absidia corymbifera 272 after 48 hrs; type: functional; method in brief: as §1
Candida albicans [23] = test: Antifungal activity against Candida albicans ATCC 44859 after 24 hrs; type: functional; details: ATCC 44859, 24 h; method in brief: as §1
[24] = system: Mycobacterium tuberculosis; test: Antimicrobial activity against Mycobacterium tuberculosis My 331/88 after 14 days; type: functional; details: 336 h
Mycobacterium avium [25] = test: Antimicrobial activity against Mycobacterium avium My 330/88 after 21 days; type: functional; details: 504 h
Pichia kudriavzevii [26] = test: Antifungal activity against Candida krusei E28 after 48 hrs; type: functional; method in brief: as §1
HeLa = test: Cytotoxicity against human HeLa cells after 72 hrs; type: functional; details: for CC50: Homo sapiens, HeLa, 72 h
Method in brief: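 About 10,000 cells per well in RPMI 1640 were preincubated 48 h without compound. The 10 test concentrations were then applied onto the monolayers and incubated 72 h at 37 °C in humidified 5% CO₂. Monolayers fixed with glutaraldehyde, stained with 0.05% methylene blue, and eluted with 0.33 N HCl; optical density measured at 630 nm.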

Mycolicibacterium aurum = test: Antimicrobial activity against Mycobacterium aurum SB 66 after 24 hrs by micro-broth dilution method; type: functional
Method in brief: (§4)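 Microbroth dilution per NCCLS guidelines. Bacteria grown overnight at 37 °C in Mueller–Hinton broth. Compound solution serially diluted twofold in MHB, then wells inoculated to a final 5×10⁵ CFU/mL. Incubated 24 h at 37 °C. MIC (µg/mL) read on an automatic plate reader as the lowest dilution allowing no visible growth.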

Mycolicibacterium vaccae = test: Antimicrobial activity against Mycobacterium vaccae 10670 after 24 hrs by micro-broth dilution method; type: functional; method in brief: as §4
Staphylococcus aureus [27] = test: Antibacterial activity against Staphylococcus aureus SG 511 after 24 hrs by micro-broth dilution method; type: functional; details: SG 511, 24 h; method in brief: as §4
Staphylococcus aureus [28] = test: Antibacterial activity against methicillin-resistant Staphylococcus aureus 994/93 after 24 hrs by micro-broth dilution method; type: functional
Method in brief: (§5)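 Broth microdilution per NCCLS in Mueller–Hinton broth. Overnight cultures grown at 37 °C. Compound serially diluted twofold, then wells inoculated to a final 5×10⁵ CFU/mL. Plates held at 37 °C for 24 h. MIC (µg/mL) read on an automatic plate reader as the lowest dilution with no visible growth.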

[29] = system: Mycolicibacterium fortuitum; test: Antimicrobial activity against Mycobacterium fortuitum Borstel after 24 hrs by microbroth dilution method; type: functional; method in brief: as §4
Staphylococcus aureus [30] = test: Antibacterial activity against methicillin-resistant Staphylococcus aureus 134/94 after 24 hrs by microbroth dilution method; type: functional; method in brief: as §5
Micrococcus luteus = test: Antibacterial activity against Micrococcus luteus ATCC 10240 after 24 hrs by microbroth dilution method; type: functional; details: ATCC 10240, 24 h; method in brief: as §4
Enterococcus faecalis = test: Antibacterial activity against Enterococcus faecalis 1528 after 24 hrs by micro-broth dilution method; type: functional; method in brief: as §4
[31] = system: Mycolicibacterium smegmatis; test: Antimicrobial activity against Mycobacterium smegmatis SG 987 after 24 hrs by micro-broth dilution method; type: functional; method in brief: as §4

Structure (SMILES): c1ccc(CSc2nnnn2-c2ccccc2)cc1
- MIC (Mycobacterium avium [1]): 32 µM (≈ 8.59 µg/mL)
- MIC (Candida albicans [2]): > 250 µM
- MIC (Mycobacterium kansasii [3]): 32 µM (≈ 8.59 µg/mL)
- MIC (Candida tropicalis [4]): > 250 µM
- MIC (Trichophyton benhamiae [5]): 62.5 µM (≈ 16.8 µg/mL)
- MIC (Mycobacterium kansasii [6]): 32 µM (≈ 8.59 µg/mL)
- MIC [7]: 62.5 µM (≈ 16.8 µg/mL)
- MIC (Lichtheimia corymbifera [8]): > 250 µM
- MIC (Mycobacterium kansasii [9]): 125 µM (≈ 33.5 µg/mL)
- GI50 (K562): 36.1 µg/mL (≈ 135 µM)
- MIC (Mycobacterium kansasii [10]): 16 µM (≈ 4.29 µg/mL)
- MIC (Mycobacterium kansasii [11]): 125 µM (≈ 33.5 µg/mL)
- MIC (Aspergillus fumigatus [12]): > 250 µM
- MIC (Nakaseomyces glabratus [13]): > 250 µM
- MIC (Pichia kudriavzevii [14]): > 250 µM
- MIC (Mycobacterium kansasii [15]): 16 µM (≈ 4.29 µg/mL)
- MIC (Trichophyton benhamiae [16]): 31.3 µM (≈ 8.4 µg/mL)
- MIC (Aspergillus fumigatus [17]): > 250 µM
- MIC (Trichosporon beigelii [18]): > 250 µM
- MIC (Candida tropicalis [19]): > 250 µM
- GI50 (L929): 22.5 µg/mL (≈ 83.8 µM)
- MIC (Trichosporon beigelii [20]): > 250 µM
- MIC (Nakaseomyces glabratus [21]): > 250 µM
- MIC (Lichtheimia corymbifera [22]): > 250 µM
- MIC (Candida albicans [23]): > 250 µM
- MIC [24]: 16 µM (≈ 4.29 µg/mL)
- MIC (Mycobacterium avium [25]): 125 µM (≈ 33.5 µg/mL)
- MIC (Pichia kudriavzevii [26]): > 250 µM
- CC10 (HeLa): 8.7 µg/mL (≈ 32.4 µM)
- CC50 (HeLa): 41.6 µg/mL (≈ 155 µM)

Structure (SMILES): c1ccc(CSc2ccncc2)cc1
- MIC (Mycobacterium avium [1]): 125 µM (≈ 25.2 µg/mL)
- MIC (Mycobacterium kansasii [3]): 125 µM (≈ 25.2 µg/mL)
- MIC (Mycobacterium kansasii [6]): 125 µM (≈ 25.2 µg/mL)
- MIC [7]: 125 µM (≈ 25.2 µg/mL)
- MIC (Mycolicibacterium aurum): 25 µg/mL (≈ 124 µM)
- MIC (Mycobacterium kansasii [9]): 125 µM (≈ 25.2 µg/mL)
- GI50 (K562): > 50 µg/mL
- MIC (Mycobacterium kansasii [10]): 62.5 µM (≈ 12.6 µg/mL)
- MIC (Mycobacterium kansasii [11]): 125 µM (≈ 25.2 µg/mL)
- MIC (Mycolicibacterium vaccae): 50 µg/mL (≈ 248 µM)
- MIC (Mycobacterium kansasii [15]): 62.5 µM (≈ 12.6 µg/mL)
- MIC (Staphylococcus aureus [27]): 100 µg/mL (≈ 497 µM)
- MIC (Staphylococcus aureus [28]): 100 µg/mL (≈ 497 µM)
- MIC [29]: 50 µg/mL (≈ 248 µM)
- GI50 (L929): 34.3 µg/mL (≈ 170 µM)
- MIC (Staphylococcus aureus [30]): > 100 µg/mL
- MIC (Micrococcus luteus): 100 µg/mL (≈ 497 µM)
- MIC (Enterococcus faecalis): 100 µg/mL (≈ 497 µM)
- MIC [24]: 125 µM (≈ 25.2 µg/mL)
- MIC (Mycobacterium avium [25]): 125 µM (≈ 25.2 µg/mL)
- MIC [31]: 100 µg/mL (≈ 497 µM)
- CC10 (HeLa): 14 µg/mL (≈ 69.6 µM)
- CC50 (HeLa): 23.6 µg/mL (≈ 117 µM)
